Laboratory results: ChEMBL document CHEMBL1250520, “Antitumor agents. 280. Multidrug resistance-selective desmosdumotin B analogues” (2010)

Assays:
Type in all cases: functional
[1] = Selectivity ratio of ED50 for human KB cells to ED50 for human KBVIN cells
Procedure, shortened: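 Ratio of KB ED50 to KB-VIN ED50. Both values come from a 3-day sulforhodamine B assay with absorbance read at 562 nm. Cells were seeded at 1500–7500 per well and dosed from DMSO-diluted stock. Each ED50 is the mean of at least three independent determinations.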

[2] = tested on: KB; assay: Anticancer activity against human KB cells after 3 days by SRB assay; details: 72 h, read-out: ED50 (the source's name)
Procedure, shortened: (§1)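 Cells seeded at 1500–7500 per well, compounds added from DMSO-diluted stock, grown 3 days in RPMI-1640 with 25mM HEPES, 0.25% sodium bicarbonate, 10% FBS and kanamycin. Attached cells fixed in cold 50% TCA, stained with 0.4% sulforhodamine B, absorbance read at 562 nm after dye solubilization. ED50 is the 50% growth-reduction concentration, averaged from at least three independent determinations.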

[3] = Anticancer activity against human KBVIN cells after 3 days by SRB assay; details: 72 h, read-out: ED50 (the source's name); procedure, shortened: as §1

EC50 [2] [µM]	Structure (SMILES)	Ratio ED50 [1]	EC50 [3] [µM]
> 56.2	CCC1=C(O)c2c(oc(-c3cccc(F)c3)cc2=O)C(CC)(CC)C1=O	>18	3.09
40.8	CCC1=C(O)c2c(oc(-c3ccccc3OC)cc2=O)C(CC)(CC)C1=O	13	3.26
> 56.2	CCC1=C(O)c2c(oc(-c3ccccc3F)cc2=O)C(CC)(CC)C1=O	>14	3.93
35.7	CCC1=C(O)c2c(oc(-c3cccc(C(F)(F)F)c3)cc2=O)C(CC)(CC)C1=O	6.6	5.42
9.4	CCC1=C(O)c2c(oc(-c3ccc(OC)c(OC)c3OC)cc2=O)C(CC)(CC)C1=O	6	1.57
45.2	CCC1=C(O)c2c(oc(-c3cc(OC)cc(OC)c3)cc2=O)C(CC)(CC)C1=O	14	3.27
> 52.4	CCOc1ccc(-c2cc(=O)c3c(o2)C(CC)(CC)C(=O)C(CC)=C3O)cc1	>7	7.54
41.2	CCC1=C(O)c2c(oc(-c3ccc(C)cc3C)cc2=O)C(CC)(CC)C1=O	5	8.52
47.3	CCC1=C(O)c2c(oc(-c3cc(C)ccc3F)cc2=O)C(CC)(CC)C1=O	15	3.24
36.6	CCC1=C(O)c2c(oc(-c3cc(C)c(OC)cc3C)cc2=O)C(CC)(CC)C1=O	5	7.58
14.7	CCC1=C(O)c2c(oc(-c3ccc(OC)c(OC)c3)cc2=O)C(CC)(CC)C1=O	15	1
8.13	CCC1=C(O)c2c(oc(-c3ccc(C(C)C)cc3)cc2=O)C(CC)(CC)C1=O		1.08
8.8	CCC1=C(O)c2c(oc(-c3cc(OC)ccc3OC)cc2=O)C(CC)(CC)C1=O	4	2.51
33	CCC1=C(O)c2c(oc(-c3ccc(F)cc3)cc2=O)C(CC)(CC)C1=O	18	1.85
111	CCCCc1ccc(-c2cc(=O)c3c(o2)C(CC)(CC)C(=O)C(CC)=C3O)cc1	3	37
26.7	CCC1=C(O)c2c(oc(-c3ccc(OC)c(F)c3)cc2=O)C(CC)(CC)C1=O	250	0.1
13.3	CCC1=C(O)c2c(oc(-c3cccc(OC)c3)cc2=O)C(CC)(CC)C1=O	11	1.22
49.7	CCC1=C(O)c2c(oc(-c3cccc(C)c3)cc2=O)C(CC)(CC)C1=O	14	3.69
39	CCC1=C(O)c2c(oc(-c3ccc(C)c(Cl)c3)cc2=O)C(CC)(CC)C1=O	18	2.15
6.5	CCC1=C(O)c2c(oc(-c3ccc(O)c(C)c3C)cc2=O)C(CC)(CC)C1=O	2	2.75
35.5	CCC1=C(O)c2c(oc(-c3ccc(C)c(C)c3)cc2=O)C(CC)(CC)C1=O	50	0.71
46.7	CCC1=C(O)c2c(oc(-c3cc(OC)c(OC)c(OC)c3)cc2=O)C(CC)(CC)C1=O	8	5.6
> 52.1	CCC1=C(O)c2c(oc(-c3ccc(SC)cc3)cc2=O)C(CC)(CC)C1=O	>38	1.38
40.9	CCC1=C(O)c2c(oc(-c3ccccc3C)cc2=O)C(CC)(CC)C1=O [6,8,8-TRIETHYL-2-METHYL DESMOSDUMOTIN B]	17	2.41

EC50 [2] [µM]	Structure (SMILES)	Ratio ED50 [1]	EC50 [3] [µM]
8.2	CCC1=C(O)c2c(oc(-c3cc(C)c(C)cc3C)cc2=O)C(CC)(CC)C1=O	2	4.37
> 48.1	CCC1=C(O)c2c(oc(-c3ccc(Br)cc3)cc2=O)C(CC)(CC)C1=O	3	15.7
40.5	CCC1=C(O)c2c(oc(-c3ccc(F)c(C)c3)cc2=O)C(CC)(CC)C1=O	24	1.62
> 52.4	CCC1=C(O)c2c(oc(-c3ccc(COC)cc3)cc2=O)C(CC)(CC)C1=O	15	3.4
14.5	CCC1=C(O)c2c(oc(-c3cc(C)ccc3C)cc2=O)C(CC)(CC)C1=O	4	3.41
45.5	CCC1=C(O)c2c(oc(-c3cc(C)cc(C)c3)cc2=O)C(CC)(CC)C1=O	100	0.45
44.6	CCOc1cccc(-c2cc(=O)c3c(o2)C(CC)(CC)C(=O)C(CC)=C3O)c1OCC	1.4	31.7
5.43	CCC1=C(O)c2c(oc(-c3ccc(OC)c(C)c3C)cc2=O)C(CC)(CC)C1=O	20	0.28
> 53	CCCc1ccc(-c2cc(=O)c3c(o2)C(CC)(CC)C(=O)C(CC)=C3O)cc1	>4	12.2
21.8	CCC1=C(O)c2c(oc(-c3cc(Cl)c(OC)c(OC)c3)cc2=O)C(CC)(CC)C1=O	3	8.4
20.6	CCC1=C(O)c2c(oc(-c3ccc(O)cc3)cc2=O)C(CC)(CC)C1=O	1	20.6
35.2	CCC1=C(O)c2c(oc(-c3cccc(OC)c3OC)cc2=O)C(CC)(CC)C1=O	9	4.02
> 47.4	CCC1=C(O)c2c(oc(-c3cccc(OC(F)(F)F)c3)cc2=O)C(CC)(CC)C1=O	>5	9.95
45.6	CCC1=C(O)c2c(oc(-c3ccccc3C(F)(F)F)cc2=O)C(CC)(CC)C1=O	1	43.1
29.3	CCC1=C(O)c2c(oc(-c3ccc(C(C)(C)C)cc3)cc2=O)C(CC)(CC)C1=O	2	17.4
10	CCC1=C(O)c2c(oc(-c3ccc(O)c(O)c3)cc2=O)C(CC)(CC)C1=O	2	5.41
35.7	CCC1=C(O)c2c(oc(-c3ccc(C(F)(F)F)cc3)cc2=O)C(CC)(CC)C1=O	3.5	10.3
28.5	CCC1=C(O)c2c(oc(-c3ccc(OC)c(C)c3)cc2=O)C(CC)(CC)C1=O	273	0.1
24.9	CCC1=C(O)c2c(oc(-c3ccc(OC)c(Cl)c3)cc2=O)C(CC)(CC)C1=O	18	1.37
17.7	CCC1=C(O)c2c(oc(-c3ccc(OC)cc3)cc2=O)C(CC)(CC)C1=O	26	0.68
3.1	CCC1=C(O)c2c(oc(-c3cccc(C)c3C)cc2=O)C(CC)(CC)C1=O	4	0.85
> 50.5	CCCOc1ccc(-c2cc(=O)c3c(o2)C(CC)(CC)C(=O)C(CC)=C3O)cc1	>2	29.2
18.3	CCC1=C(O)c2c(oc(-c3cc(C)c(O)c(C)c3)cc2=O)C(CC)(CC)C1=O	2	8.9
